Source: PubChem
Insulin prom up: MIN6 insulin promoter up-regulation. MIN6 insulin promoter-GFP reporter, high-content imaging; hits give high values. z-score at 5 µM. 0.3% of 190,000 active. AID 1625;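 active means z-score above 3 at 5 µM with at least 500 cells counted in the well; inconclusive means wells under 500 cells, flagged as cytotoxic or low count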
SKKanGAS inh: SKKanGAS growth inhibition; AID 1662; inhibition, % at 7.5 µM; 1.3% of 300,000 active; S. pyogenes SKKanGAS, kanamycin growth, BacTiter-Glo, 6 h;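 active means mean replicate score, as percent of positive control median, at least 50; inconclusive means mean below 50 but one replicate at or above 50; inactive means mean and every replicate below 50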;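 further: strain carries kanamycin resistance gene driven by streptokinase promoter and grows in 40 µg/ml kanamycin; loss of luminescence reflects streptokinase promoter inhibition or plain growth inhibition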
WT yeast gro inh: growth inhibition of WT yeast, mitochondrial fusion screen; 2.1% of 190,000 active; inhibition, % at 10 µM; mitochondrial fusion phenotypic screen, WT strain; in the data active means inhibition above about 58%; tested in S. cerevisiae
Cl transport mod: modulators of human KCC2 chloride dependent transport; Q9H2X9; B-score of Tl+ flux slope (higher = more flux/activation; lower = inhibition) at 10 µM; 2.2% of 190,000 active; KCC2 cells, thallium flux FluoZin-2 fluorescence;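 active means thallium flux slope and its plate-corrected score both differing from the plate sample mean at a set confidence after two filtering rounds, in either direction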;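 further: slope of fluorescence scaled to starting intensity during 10 to 20 s after thallium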
Rad51 HR inh: Rad51 (human) homologous recombination inhibition; Q06609; hRad51 DNA strand exchange, fluorescence dequenching; inhibition, % at 10 µM; 0.085% of 200,000 active;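 active means inhibition above 40% at the single screening dose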
Target sequence (Q06609 whole entry, looked up): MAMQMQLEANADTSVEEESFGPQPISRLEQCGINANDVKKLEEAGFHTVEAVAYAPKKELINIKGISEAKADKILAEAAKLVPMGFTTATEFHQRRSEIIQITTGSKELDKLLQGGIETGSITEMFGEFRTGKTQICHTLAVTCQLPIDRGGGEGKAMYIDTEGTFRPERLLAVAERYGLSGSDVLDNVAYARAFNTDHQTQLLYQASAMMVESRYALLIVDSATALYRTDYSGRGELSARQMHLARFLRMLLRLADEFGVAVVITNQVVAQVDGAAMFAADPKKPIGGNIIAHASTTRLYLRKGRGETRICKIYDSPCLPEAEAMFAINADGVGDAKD
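Material: human Rad51–ssDNA filaments; Probe or stimulus: labelled 47-mer dsDNA for strand exchange; Doses: single 10 µM dose; Incubation: 37 °C 15-min filament assembly, 30-min compound preincubation, 15-min exchange; Technique: FRET fluorescence dequenching, excitation 485 nm, emission 520 nm; Measure: Fluorescence-based percent inhibition, control- and blank-normalised; Benchmarks: plate control and blank wells.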
Autophagy mod: autophagy modulation, high-content screen. MEF GFP-LC3 puncta imaging; test concentration mostly 10 µM. calls only at 10 µM (by protocol). 0.98% of 190,000 active. AID 463193;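 active means percentage of spot-positive cells more than 3 SD above its plate mean, without a fluorescence outlier flag or 80% toxicity; inconclusive means no clear call, values can overlap the other calls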
KCC2 sec1: confirmation of human KCC2 transport modulators | shares compounds with Cl transport mod | HEK293-KCC2, thallium flux, FluoZin2 fluorescence; hits give high values | normalised thallium flux (F/F0 slope) at 10 µM | 15% of 3,700 active | AID 1713;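 active means thallium flux slope above the same plate's solvent-only control mean plus 3 SD; inconclusive means the two replicate wells disagree; inactive means no significant difference from solvent-only control wells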
KCC2 bumet counter: thallium flux persisting under bumetanide in KCC2 cells, counter-screen secondary assay | HEK293-KCC2 + bumetanide/ouabain, thallium flux FluoZin2; hits give high values | normalized thallium flux at 10 µM | AID 1714 | 49% of 3,700 active | shares compounds with Cl transport mod;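 active means thallium entry rate above the same plate's blocked-transporter control wells by more than 3 SD; inconclusive means the two repeat wells disagree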;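 further: raw slope of fluorescence over initial fluorescence between 10 and 20 s after thallium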
KCC2 secondary2: confirmation of human KCC2 transport modulators; shares compounds with Cl transport mod; HEK293-KCC2, thallium flux FluoZin2 fluorescence; actives lie on both sides; F/F0 rise rate, 10–20 s post-thallium; normalized thallium flux at 10 µM; 23% of 3,700 active; AID 1715;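 active means thallium flux slope more than 3 SD above or below the plate's solvent-only control mean, mostly below; inconclusive means the two repeat wells disagreed; inactive means no significant shift from solvent-only controls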
HEK293 Tl flux: parental HEK flux effect, counter-screen; AID 1716; shares compounds with Cl transport mod; thallium flux rate (normalised fluorescence) at 10 µM; 46% of 3,700 active; HEK293 parental cells, thallium flux FluoZin2, ouabain; baseline-ratio fluorescence slope, 10–20 s after thallium;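 active means thallium flux rate significantly above the same plate's solvent-only control wells, beyond their mean plus 3 SD; inconclusive means the two replicate wells gave conflicting results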
KCC2 ouabain: KCC2 (human) modulation, ouabain retest. shares compounds with Cl transport mod. HEK293-KCC2, thallium flux FluoZin2 fluorescence; bidirectional: low = inhibitor, high = activator. raw Tl+ flux slope (below DMSO = inhibition, above = activation) at 10 µM. 48% of 3,700 active. AID 1717;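 active means thallium flux slope beyond 3 SD from same-plate DMSO control mean in most replicates, usually higher, sometimes lower; inconclusive means repeat tests gave conflicting results; inactive means no significant difference from controls in most replicates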;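 further: slope of initial-normalized fluorescence between seconds 10 and 20 after thallium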
HEK counter2: acts in parental HEK cells, second KCC2 counter-screen. AID 1718. thallium flux slope at 10 µM. 33% of 3,700 active. HEK293 parental, thallium flux FluoZin-2 fluorescence slope. shares compounds with Cl transport mod;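 active means thallium flux slope above the same plate's solvent-control mean plus 3 SD in both duplicate wells; inconclusive means duplicate wells that disagreed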;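 further: run without ouabain in cells lacking the KCC2 cotransporter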
A number is an active result; n = inactive; u = inconclusive; x = not tested or not shown. Rows were chosen to be rich in hits. Some 4.2% of all compounds tested hit in one or more screens of this group.

SMILES | Insulin prom up | SKKanGAS inh | WT yeast gro inh | Cl transport mod | Rad51 HR inh | Autophagy mod | KCC2 sec1 | KCC2 bumet counter | KCC2 secondary2 | HEK293 Tl flux | KCC2 ouabain | HEK counter2
Cc1cc(C)c2sc(NNC(=O)c3ccc(S(=O)(=O)N4CCc5ccccc5C4)cc3)nc2c1 | u | 65.4 | n | n | n | n | x | x | x | x | x | x
CCn1c(-c2ccccc2)c(C(=O)CCl)c2ccccc21 | n | n | n | -4.3 | n | n | n | 0.0028 | n | 0.0049 | 0.017 | 0.008
Cc1ccc(O)c(N=Cc2cc(Cc3ccccc3)cc([N+](=O)[O-])c2O)c1 | n | n | n | -3.8 | n | n | n | u | n | n | 0.014 | u
Cc1csc(NC(=O)c2ccc(C(=O)Nc3nc(C)cs3)cc2)n1 | n | n | x | n | n | x | x | x | x | x | x | x
S=c1nc(C2CC2)n(-c2ccccc2)[nH]1 | n | n | x | 4 | n | x | 0.014 | 0.012 | n | 0.01 | u | u
CC(CNC(=O)c1ccc(OC2CCN(Cc3ccccn3)CC2)cc1)c1ccccc1 (centres undefined) | x | n | x | x | x | x | x | x | x | x | x | x
CCN(CC)S(=O)(=O)c1ccc2c(c1)oc(=O)n2CC(=O)NC1CCCCC1 | x | n | x | x | x | x | x | x | x | x | x | x
CC(/C=C1\SC(=S)N(C(C(=O)O)C(C)C)C1=O)=C\c1ccccc1 (centres undefined) | n | n | n | -3.3 | n | n | n | n | 0.025 | n | u | n
COc1nnc(OC)c2ccccc12 | n | n | n | n | n | n | x | x | x | x | x | x
Cc1ccc(S(=O)(=O)N(C)CC(=O)Nc2nc3ccccc3s2)cc1 | n | n | n | n | n | n | x | x | x | x | x | x
Cc1c2c(n3c(nc4ccccc43)c1C#N)N(CCN(C)C)CC2 | n | n | n | n | n | n | x | x | x | x | x | x
O=C(Nc1cc(S(=O)(=O)Nc2ccccc2Cl)ccc1O)c1sc2cc(Cl)ccc2c1Cl | n | n | n | n | n | n | x | x | x | x | x | x
O=C1CCC(C(=O)Nc2cccc(Br)c2)N1 (centres undefined) | x | n | x | x | x | x | x | x | x | x | x | x
O=C(CSc1nnc(CNc2ccccc2)o1)c1ccc2c(c1)OCCO2 | n | n | n | -4.39 | n | n | n | u | 0.0238 | n | u | n
COc1ccc(N(CC(=O)Nc2ccc(C)c(C)c2)S(=O)(=O)c2c(C)n[nH]c2C)cc1 | n | n | n | x | x | n | n | u | 0.026 | n | u | n
O=C(NCc1csc(-c2ccccc2)n1)c1cc(F)cc2c1OCOC2 | n | n | x | -3.8 | x | x | u | n | n | n | 0.015 | n
CCNC(=S)NNC(=O)c1cc(-c2cccc(OC)c2)nc2ccccc12 | n | n | n | n | n | n | x | x | x | x | x | x
Cc1ccccc1CSCCNS(C)(=O)=O | n | n | n | x | n | n | n | n | n | n | n | n
COc1ccc(-c2nc(-c3ccccc3)c(-c3cccs3)[nH]2)cc1OC | n | n | n | -5.37 | n | n | n | n | n | n | n | n
Cc1ccc(C)c(C(=O)Nc2nc3ccccc3[nH]2)c1 | x | n | x | x | x | x | x | x | x | x | x | x
COc1ccccc1Nc1ccc(NS(=O)(=O)c2ccc(C(C)=O)cc2)cc1 | x | n | x | x | x | x | x | x | x | x | x | x
